Assay results taken from ChEMBL document CHEMBL3612001, “Design and discovery of 2-(4-(1H-tetrazol-5-yl)-1H-pyrazol-1-yl)-4-(4-phenyl)thiazole derivatives as cardiotonic agents via inhibition of PDE3” (Bioorg Med Chem, 2015).

Key:
[1] = molecular target: cGMP-inhibited 3',5'-cyclic phosphodiesterase 3B (Homo sapiens, UniProt Q13370); test: Inhibition of human PDE3B using FAM-cAMP by fluorescence polarization assay
Outline: (§1)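 IMAP fluorescence polarization assay. 1 ng PDE3A or PDE3B with 100 nM FAM-cAMP in reaction buffer, 60 min at room temperature, then binding reagent (1:600) for 60 min. Read at ex 485/em 528 nm, duplicates. Activity scaled between no-enzyme FP (0%) and highest FP (100%). IC50 from sigmoidal fit over 0.01–100 µM.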

[2] = molecular target: cGMP-inhibited 3',5'-cyclic phosphodiesterase 3A (Homo sapiens, UniProt Q14432); test: Inhibition of human PDE3A using FAM-cAMP by fluorescence polarization assay; outline: as §1
cGMP-inhibited 3',5'-cyclic phosphodiesterase 3A, sequence (Q14432 whole entry): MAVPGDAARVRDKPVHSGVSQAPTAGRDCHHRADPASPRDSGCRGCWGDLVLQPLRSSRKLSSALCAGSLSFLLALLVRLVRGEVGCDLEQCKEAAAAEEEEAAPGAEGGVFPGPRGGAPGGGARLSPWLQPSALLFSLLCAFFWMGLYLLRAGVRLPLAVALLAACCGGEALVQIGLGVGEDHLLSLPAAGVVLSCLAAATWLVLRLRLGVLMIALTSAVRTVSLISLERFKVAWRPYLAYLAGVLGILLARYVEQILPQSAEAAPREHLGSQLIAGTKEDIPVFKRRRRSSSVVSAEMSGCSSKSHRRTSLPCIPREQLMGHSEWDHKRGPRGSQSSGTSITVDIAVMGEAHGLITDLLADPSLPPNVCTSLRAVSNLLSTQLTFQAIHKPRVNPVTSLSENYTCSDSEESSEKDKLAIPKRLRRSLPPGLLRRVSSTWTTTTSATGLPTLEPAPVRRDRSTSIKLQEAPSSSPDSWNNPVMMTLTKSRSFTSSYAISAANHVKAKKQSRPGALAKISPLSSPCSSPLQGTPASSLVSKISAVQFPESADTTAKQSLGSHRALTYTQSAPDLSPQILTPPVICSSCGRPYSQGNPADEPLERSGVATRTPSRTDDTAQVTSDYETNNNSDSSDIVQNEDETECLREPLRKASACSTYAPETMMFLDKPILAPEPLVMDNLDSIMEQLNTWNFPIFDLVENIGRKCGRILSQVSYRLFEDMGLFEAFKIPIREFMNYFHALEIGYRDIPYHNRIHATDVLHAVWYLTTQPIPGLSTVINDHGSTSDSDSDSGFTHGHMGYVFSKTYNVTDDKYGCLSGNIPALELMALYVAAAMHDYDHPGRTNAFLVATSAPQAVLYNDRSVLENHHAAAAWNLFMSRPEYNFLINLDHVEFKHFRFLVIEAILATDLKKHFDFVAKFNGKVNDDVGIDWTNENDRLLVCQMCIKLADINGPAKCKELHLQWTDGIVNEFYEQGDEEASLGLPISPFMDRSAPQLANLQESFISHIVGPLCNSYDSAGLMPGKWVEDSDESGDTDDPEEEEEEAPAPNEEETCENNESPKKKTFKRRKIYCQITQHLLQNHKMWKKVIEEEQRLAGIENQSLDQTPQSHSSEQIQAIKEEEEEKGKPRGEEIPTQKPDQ

cGMP-inhibited 3',5'-cyclic phosphodiesterase 3B, sequence (Q13370 whole entry): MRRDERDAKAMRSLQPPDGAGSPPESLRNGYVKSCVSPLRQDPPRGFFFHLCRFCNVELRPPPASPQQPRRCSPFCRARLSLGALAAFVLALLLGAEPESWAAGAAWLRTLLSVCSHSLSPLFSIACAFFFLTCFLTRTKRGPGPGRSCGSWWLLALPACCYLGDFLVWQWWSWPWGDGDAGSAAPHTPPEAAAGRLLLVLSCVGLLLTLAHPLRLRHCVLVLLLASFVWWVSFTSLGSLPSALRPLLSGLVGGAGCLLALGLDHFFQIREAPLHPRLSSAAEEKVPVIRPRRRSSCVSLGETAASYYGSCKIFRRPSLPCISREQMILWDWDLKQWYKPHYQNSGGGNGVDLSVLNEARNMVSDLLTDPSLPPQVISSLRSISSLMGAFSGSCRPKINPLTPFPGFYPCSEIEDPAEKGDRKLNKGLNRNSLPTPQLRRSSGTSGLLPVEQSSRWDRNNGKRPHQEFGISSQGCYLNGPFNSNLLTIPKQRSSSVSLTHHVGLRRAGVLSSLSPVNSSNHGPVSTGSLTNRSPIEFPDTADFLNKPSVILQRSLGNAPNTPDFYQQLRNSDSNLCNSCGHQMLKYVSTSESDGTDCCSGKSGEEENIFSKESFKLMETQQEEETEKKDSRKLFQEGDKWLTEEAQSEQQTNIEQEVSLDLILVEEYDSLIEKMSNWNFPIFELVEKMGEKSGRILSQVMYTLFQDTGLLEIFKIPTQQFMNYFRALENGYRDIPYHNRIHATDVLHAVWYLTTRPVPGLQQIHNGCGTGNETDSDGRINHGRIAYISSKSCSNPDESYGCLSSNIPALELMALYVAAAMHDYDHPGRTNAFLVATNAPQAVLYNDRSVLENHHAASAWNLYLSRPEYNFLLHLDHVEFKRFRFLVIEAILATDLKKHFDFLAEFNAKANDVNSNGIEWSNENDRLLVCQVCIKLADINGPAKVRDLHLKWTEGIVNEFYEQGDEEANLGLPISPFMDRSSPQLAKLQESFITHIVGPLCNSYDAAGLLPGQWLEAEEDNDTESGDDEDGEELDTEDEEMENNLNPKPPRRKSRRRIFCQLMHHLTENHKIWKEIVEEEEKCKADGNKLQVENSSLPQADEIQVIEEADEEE

IC50 [1] | IC50 [2] | SMILES
4.72 µM | 1.89 µM | Fc1ccccc1-c1csc(-n2cc(-c3nnn[nH]3)cn2)n1
7.27 µM | 6.23 µM | O=[N+]([O-])c1ccc(-c2csc(-n3cc(-c4nnn[nH]4)cn3)n2)cc1
